Compound activity: PubChem BioAssay, several laboratories
Sampled rows, rich in hits. Any-hit rate of the full collection: about 1.4%.
IDE inh: human IDE inhibitors in live cells, primary screen, fluorescence polarization, HEK cells, FAbetaB substrate | inhibition, % at 5.59 µM | FAbetaB cleavage | Insulin-degrading enzyme (Homo sapiens), P14735 | actives 0.41% (n = 320,000) | AID 434962, 2010;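 active means percent inhibition above the average of all tested compounds plus 3 SD, set per screening campaign, cut at about 16% in these data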;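 further: IDE supplied by intact live HEK cells; FP after avidin binding of uncleaved biotin substrate so inhibition keeps polarization high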
IDE cell activ: human IDE activators in live cells, primary screen, fluorescence polarization, HEK cells, FAbeta-B substrate; activation, % at 5.96 µM; FAbeta-B cleavage; 0% vehicle, 100% cell-free pure enzyme wells; actives 0.073% (n = 340,000); Insulin-degrading enzyme (Homo sapiens), P14735;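 active means activation above the mean of all tested compounds plus 3 SD, set per screening campaign, cut at about 17% in these data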
HNF4A DNA FP: change in binding of human HNF4A to DNA, primary screen, biochemical, fluorescence polarization, FITC-DNA; Hepatocyte nuclear factor 4-alpha (Homo sapiens), P41235; 1 h; activity change, % at 10 µM; actives 0.3% (n = 360,000); in the data active means activity change above about 30%, passing the limit was not always enough
TPT1 inhibitor: Candida albicans TPT1 enzyme inhibitors, primary screen, biochemical, fluorescence polarization | actives 0.81% (n = 300,000) | recombinant caTPT1, FP RNA substrate dephosphorylation | inhibition, % at 5 µM;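 active means inhibition above the mean of all tested compounds plus 3 SD, set per screening campaign, cut at about 24% in these data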
CSN inh: inhibitors of CSN-mediated cullin deneddylation, primary screen, biochemical, fluorescence polarization, uHTS; Purified CSN, SCF-Nedd8-OG deneddylation; COP9 signalosome complex subunit 5 (Homo sapiens), Q92905; actives 0.38% (n = 360,000); inhibition, % at 12.5 µM;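 active means pattern-corrected inhibition above about 35%, with an unprinted fluorescence ratio check between 0.5 and 1.5, limit read from the data, passing the limit was not always enough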
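Material: purified human Csn5 enzyme expressed in HEK293T cells / Medium: Tris buffer pH 7.5, NaCl, DTT, Tween-20, trehalose, ovalbumin / Compound dosing: 12.5 µM single point / Schedule: 90 min incubation of compound, enzyme and substrate at room temperature / Signal: fluorescence polarization of the substrate / Control set: no-enzyme wells high, enzyme-with-substrate wells low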
IDE inh confirm: human IDE inhibitors in live cells, confirmation, fluorescence polarization, HEK cells, FAbetaB substrate | actives 51% (n = 1,200) | FAbetaB cleavage | shares compounds with IDE inh | inhibition, % at 5.59 µM | AID 435028, 2010;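 active means mean inhibition across triplicate wells above the cutoff set by the earlier primary insulin-degrading enzyme screen, cut at about 16% in these data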
HEK293 tox: cytotoxicity in HEK cells, cytotoxicity control for IDE inhibitor project, cell-based, luminescence. inhibition, % at 5.59 µM. actives 28% (n = 1,200). AID 449730, 2010. HEK293 cytotoxicity, ATP luminescence. shares compounds with IDE inh; in the data active means inhibition above about 22%
CSN deneddyl val: Csn5 deneddylation inhibitors, confirmation, biochemical, fluorescence polarization, single concentration, SCF-Nedd8OG substrate; shares compounds with CSN inh; AID 720654, 2013; actives 62% (n = 540); Csn5 deneddylation of SCF-Nedd8OG, 90 min; inhibition, % at 16.6 µM; in the data active means inhibition above about 50%
MMP2 cntr CSN: MMP-2 protease inhibition counter-screen, confirmation, counter-screen for CSN deneddylation inhibitor project, biochemical, fluorescence, single concentration; recombinant MMP-2, FRET substrate fluorescence, 60 min; shares compounds with CSN inh; inhibition, % at 16.6 µM; AID 720655, 2013; actives 33% (n = 540);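 active means corrected plate-normalized z-score of 5 or more, or -5 or less, or inhibition of 15% or more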
Target sequence (P08253 whole entry, looked up): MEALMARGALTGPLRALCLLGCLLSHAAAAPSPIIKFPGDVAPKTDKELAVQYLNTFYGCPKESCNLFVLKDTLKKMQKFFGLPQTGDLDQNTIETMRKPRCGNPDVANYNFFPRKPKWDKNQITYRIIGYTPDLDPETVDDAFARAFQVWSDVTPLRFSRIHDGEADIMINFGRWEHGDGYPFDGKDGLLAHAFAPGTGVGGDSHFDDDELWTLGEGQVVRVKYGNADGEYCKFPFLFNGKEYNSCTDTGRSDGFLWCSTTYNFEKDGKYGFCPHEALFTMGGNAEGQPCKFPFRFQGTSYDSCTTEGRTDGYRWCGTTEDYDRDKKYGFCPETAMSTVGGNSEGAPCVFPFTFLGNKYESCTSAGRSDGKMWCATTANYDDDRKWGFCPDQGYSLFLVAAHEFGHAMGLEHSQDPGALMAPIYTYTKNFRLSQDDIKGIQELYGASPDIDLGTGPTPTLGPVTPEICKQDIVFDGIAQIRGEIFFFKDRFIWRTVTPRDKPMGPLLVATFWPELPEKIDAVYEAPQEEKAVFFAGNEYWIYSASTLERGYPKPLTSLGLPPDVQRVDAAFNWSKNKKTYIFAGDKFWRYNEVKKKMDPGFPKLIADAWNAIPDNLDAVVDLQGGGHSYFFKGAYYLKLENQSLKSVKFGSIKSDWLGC
Thrombin cntr: counter-screen for CSN deneddylation inhibitors: bovine thrombin inhibition | shares compounds with CSN inh | AID 720656 | inhibition, % at 16.6 µM | actives 49% (n = 540) | bovine thrombin cleavage of Ub4-pepOG, fluorescence polarization;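 active means inhibition at or above a set limit, with a fluorescence interference ratio between 0.5 and a set maximum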
HNF4a DNA conf: change in HNF4A binding to DNA, retest, confirmation, biochemical, fluorescence polarization, FITC-DNA; actives 99% (n = 210); activity change, % at 12.5 µM; 1 h; shares compounds with HNF4A DNA FP; AID 1224897, 2016; call rule not given here
Large screens that a line does not name were inactive (follow-up assays come after a bar, where shown).

CC1=C(C(=O)N(C)C)CC(CC(=O)NCCc2ccccn2)C(=O)N1Cc1ccc(C(C)(C)C)cc1 (stereo not drawn)	none (no result: IDE inh, IDE cell activ, TPT1 inhibitor)
C=CCNc1nc(C(=O)OC(C)C(=O)c2ccc(C)cc2)cs1 (stereo not drawn)	none (no result: TPT1 inhibitor)
COc1ccc(S(=O)(=O)N2CCN(C(=O)C3COc4ccccc4O3)CC2)cc1 (stereo not drawn)	CSN inh 45.1 (no result: TPT1 inhibitor) | MMP2 cntr CSN inactive | Thrombin cntr 15.7
CCN1/C(=C/C=C/c2sc3ccccc3[n+]2CC)Sc2ccccc21	none
O=C(NCc1ccccc1Cl)c1ccc2sc([C@H]3C[C@H](O)[C@@H](CO)O3)nc2c1	none (no result: IDE inh, IDE cell activ, TPT1 inhibitor)
CN(C)c1ccc2nc3ccc(=O)cc-3sc2c1	CSN inh 54.7 (no result: IDE inh, IDE cell activ, TPT1 inhibitor) | CSN deneddyl val 103.8 | MMP2 cntr CSN 25.7 | Thrombin cntr inactive
O=S(=O)(c1ccccc1)[C@@]1(c2ccc(Br)cc2)C[C@@H]2ON=C(c3ccccc3)[C@@H]2C1	none
O=C(NCCN1CCOCC1)/C(=C/c1ccc(Cl)cc1)NC(=O)c1ccccc1	none
COc1ccc(-c2csc(NC(=O)CSc3nc(C)nc4sc(C(=O)O)c(C)c34)n2)cc1	CSN inh 51.1 | CSN deneddyl val inactive | MMP2 cntr CSN inactive | Thrombin cntr inactive
COc1ccc(CN2C(=O)CCCC2(C)c2nc3ccccc3[nH]2)cc1 (stereo not drawn)	none (no result: IDE inh, IDE cell activ, TPT1 inhibitor)
COc1ccc(NC(=O)/C(C#N)=C\c2ccc(Br)o2)cc1	none
N#Cc1c(NC(=O)c2ccc(Br)o2)n(-c2ccccc2)c2nc3ccccc3nc12	HNF4A DNA FP 87.8, CSN inh 39.4 | CSN deneddyl val 93.9 | MMP2 cntr CSN inactive | Thrombin cntr inactive
CC1=NN(c2nc(N)nc(/C(C#N)=C/c3ccc([N+](=O)[O-])o3)n2)C(C)(C)C1	HNF4A DNA FP 96.4, CSN inh 42.3 (no result: IDE inh, TPT1 inhibitor) | CSN deneddyl val 95.8 | MMP2 cntr CSN inactive | Thrombin cntr inactive
CC(=O)c1cccc(NC(=O)/C=C/c2ccc([N+](=O)[O-])s2)c1	CSN inh 35.5 (no result: IDE inh, TPT1 inhibitor) | CSN deneddyl val 96.7 | MMP2 cntr CSN inactive | Thrombin cntr inactive
COc1cc(/C=C(\C#N)c2nc3ccccc3[nH]2)ccc1OC(=O)c1ccco1	IDE inh 114.3, HNF4A DNA FP 38.5 | IDE inh confirm 153.3 | HEK293 tox inactive | HNF4a DNA conf 52.1
Cc1cc(N)c2cc(NC(=O)/C=C/c3ccccc3Cl)ccc2n1	IDE cell activ 28.3, HNF4A DNA FP 37.1, CSN inh 107.8 | CSN deneddyl val inactive | MMP2 cntr CSN 54.2 | Thrombin cntr inactive
COC(=O)[C@@]1(Sc2ccc(C)cc2)CC(=O)N(C(=O)c2ccccc2)[C@@H]1c1ccccc1	none (no result: IDE inh, IDE cell activ, TPT1 inhibitor)
O=C(Nc1ccc2oc(-c3ccccc3F)nc2c1)c1ccc([N+](=O)[O-])o1	CSN inh 39.9 (no result: IDE inh, TPT1 inhibitor) | CSN deneddyl val 102.6 | MMP2 cntr CSN 16.0 | Thrombin cntr inactive
CCN(CC)CCOC(=O)c1ccc(N/C=C(/C#N)c2nc(-c3cc4ccccc4oc3=O)cs2)cc1	CSN inh 119.4 (no result: IDE inh, TPT1 inhibitor) | CSN deneddyl val inactive | MMP2 cntr CSN -266.6 | Thrombin cntr 20.7
COc1cc(/C=C2\SC(=S)N(NC(=O)c3ccncc3)C2=O)ccc1O	IDE inh 80.8, HNF4A DNA FP 49.9, CSN inh 38.6 | IDE inh confirm 165.4 | HEK293 tox inactive | CSN deneddyl val 68.4 | MMP2 cntr CSN inactive | Thrombin cntr 38.0
O=C1c2c(O)ccc(O)c2C(=O)c2c(NCCNCCO)ccc(NCCNCCO)c21	CSN inh 43.9 | CSN deneddyl val inactive | MMP2 cntr CSN 30.7 | Thrombin cntr inactive
O=C(/C=C/c1ccco1)Nc1scc(-c2ccccc2)c1C(=O)O	CSN inh 37.8 | CSN deneddyl val inactive | MMP2 cntr CSN inactive | Thrombin cntr inactive
Cc1ccccc1NC(=O)CN1C(=O)S/C(=C\c2ccc(-c3cc(C(=O)O)ccc3C)o2)C1=O	CSN inh 71.4 (no result: IDE inh, TPT1 inhibitor) | MMP2 cntr CSN inactive | Thrombin cntr inactive
CCC(=O)N1CCCC(C)(C(=O)Nc2ccc3scnc3c2)C1 (stereo not drawn)	none (no result: IDE inh, IDE cell activ, TPT1 inhibitor)
O=C1C=C(NCc2ccccc2)c2ccccc2C1=O	CSN inh 72.5 (no result: IDE inh, TPT1 inhibitor) | CSN deneddyl val 77.3 | MMP2 cntr CSN inactive | Thrombin cntr inactive
O=C(O)c1ccc(/C=C2\SC(=S)N(NC(=O)c3ccccc3)C2=O)cc1	none
Cc1ccc(N=C2NC(=O)/C(=C/C=C/c3ccco3)S2)cc1	CSN inh 49.2 | CSN deneddyl val 93.2 | MMP2 cntr CSN 17.0 | Thrombin cntr inactive
COc1cc2sc3cc(NCC[C@@H]4CCCN4C)ccc3c(=O)c2cc1OC	CSN inh 36.4 (no result: TPT1 inhibitor) | CSN deneddyl val 109.3 | MMP2 cntr CSN inactive | Thrombin cntr inactive
O=C(CSc1nnc(-c2ccco2)c(-c2ccco2)n1)c1ccccc1	CSN inh 37.2 | CSN deneddyl val 97.7 | MMP2 cntr CSN inactive | Thrombin cntr inactive
O=[N+]([O-])c1cc2oc3c(c2c(C=NCc2ccccc2)c1O)CCCC3	CSN inh 73.7 | CSN deneddyl val 81.7 | MMP2 cntr CSN inactive | Thrombin cntr 18.3
O=C1NC[C@H](CCCCN2CCN(CC3CCCCC3)C(=O)C2=O)N(CCc2ccccc2)C1=O	none (no result: IDE inh, IDE cell activ, TPT1 inhibitor)
CCOC(=O)N1CCN(C2CCCN(C(=O)c3cccc(Cl)c3)C2)CC1 (stereo not drawn)	none
O=C(CCl)Nc1nc(-c2ccco2)c(-c2ccco2)s1	CSN inh 42.7 | CSN deneddyl val 79.2 | MMP2 cntr CSN inactive | Thrombin cntr inactive
CCOC(=O)[C@]12CCC=C1N(Cc1cccc3ccccc13)C(=O)[C@H](CC(=O)NCCCOC)C2	none (no result: IDE inh, IDE cell activ, TPT1 inhibitor)
